Results taken from ChEMBL document CHEMBL1153427, “1-Sulfonyl-4-acylpiperazines as selective cannabinoid-1 receptor (CB1R) inverse agonists for the treatment of obesity” (J Med Chem, 2009).

Assays:
Cannabinoid receptor 1 [1] = target: T1, Cannabinoid receptor 1 (Homo sapiens, UniProt P21554); assay: Displacement of [3H]CP-55940 from human recombinant CB1R expressed in CHO cells; type: cell-based
How it was run: (§1)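 Radioligand competition used 0.5 nM [³H]CP55940 with recombinant human CB1R-CHO or CB2R-CHO membranes. Bound and free ligand were separated by filtration, and IC₅₀ came from nonlinear curve fitting.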

[2] = Plasma clearance in Sprague-Dawley rat at 1 mg/kg, iv and 2 mg/kg, po; type: ADME, organism-based
How it was run: (§2)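 Male Sprague-Dawley rats received 1 mpk intravenously or 2 mpk orally. Blood was drawn at various time points into lithium heparin and centrifuged, and plasma was stored at -70 °C. Plasma was extracted by protein precipitation and analysed by LC-MS/MS.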

[3] = Volume of distribution at steady state in Sprague-Dawley rat at 1 mg/kg, iv and 2 mg/kg, po; type: ADME, organism-based; conditions: in vivo, read-out: Vdss; how it was run: as §2
[4] = Bioavailability in Sprague-Dawley rat at 1 mg/kg, iv and 2 mg/kg, po; type: ADME, organism-based; conditions: in vivo; how it was run: as §2
Rattus norvegicus [5] = assay: Reduction of overnight food intake in diet induced obese Sprague-Dawley rat at 3 mg/kg, po; type: functional; set-up: scale not given: the % may be the effect or the level left
How it was run: (§3)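 Male DIO rats were acclimated at least 3 days in an automated food-intake system, where computer-linked balances logged grams of food eaten every 5 min. They were fed milled MHF diet throughout. Compound or vehicle (10% Tween-80 in water) was given by oral gavage 1 h before dark-cycle onset. Overnight food intake and body-weight change were measured against vehicle, with significance set at P < 0.05.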

Rattus norvegicus [6] = assay: Reduction of body weight in diet induced obese Sprague-Dawley rat at 3 mg/kg, po; type: functional; how it was run: as §3
Cannabinoid receptor 1 [7] = target: T2, Cannabinoid receptor 1 (Rattus norvegicus, UniProt P20272); assay: Displacement of [3H]CP-55940 from rat recombinant CB1R expressed in CHO cells; type: cell-based
T2 sequence (P20272 whole entry): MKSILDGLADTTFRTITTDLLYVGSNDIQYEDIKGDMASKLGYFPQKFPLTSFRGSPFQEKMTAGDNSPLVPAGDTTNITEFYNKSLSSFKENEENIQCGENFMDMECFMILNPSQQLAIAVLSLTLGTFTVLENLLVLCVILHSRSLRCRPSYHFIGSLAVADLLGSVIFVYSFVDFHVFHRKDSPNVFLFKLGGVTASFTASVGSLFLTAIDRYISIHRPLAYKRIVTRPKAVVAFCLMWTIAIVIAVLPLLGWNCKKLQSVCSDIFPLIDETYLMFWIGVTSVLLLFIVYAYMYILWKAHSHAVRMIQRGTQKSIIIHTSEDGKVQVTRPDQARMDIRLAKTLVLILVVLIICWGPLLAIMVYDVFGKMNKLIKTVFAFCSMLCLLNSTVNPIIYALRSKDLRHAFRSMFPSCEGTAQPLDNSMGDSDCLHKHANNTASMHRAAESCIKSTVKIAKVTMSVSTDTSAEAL

Cannabinoid receptor 1 [8] = target: T1, Cannabinoid receptor 1; assay: Displacement of [3H]SR141716 from human recombinant CB1R expressed in CHO cells; type: cell-based
Cannabinoid receptor 1 [9] = target: T2, Cannabinoid receptor 1; assay: Displacement of [3H] SR-141716 from rat recombinant CB1R expressed in CHO cells; type: cell-based
Cannabinoid receptor 1 [10] = target: T1, Cannabinoid receptor 1; assay: Agonist activity at human recombinant CB1R expressed in CHO cells assessed as inhibition of forskolin-stimulated cAMP level; type: functional, cell-based
How it was run: (§4)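 Recombinant CB1R-CHO cells were incubated with test compound across a range of concentrations, plus forskolin and the phosphodiesterase inhibitor IBMX. Buffer was Earle's balanced salt solution with 5 mM MgCl₂, 10 mM HEPES pH 7.3 and 1 mg/mL BSA, for 30 min at room temperature, with cAMP read out.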

[11] = Half life in Sprague-Dawley rat at 1 mg/kg, iv and 2 mg/kg, po; type: ADME, organism-based; conditions: in vivo; how it was run: as §2
[12] = Ratio of drug level in brain to plasma in Sprague-Dawley rat at 1 mg/kg, iv and 2 mg/kg, po over 0.25 to 4 hrs; type: ADME, organism-based
How it was run: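 Male Sprague-Dawley rats got 1 mpk iv for brain penetration and were euthanised by CO₂ 1 h later. Whole brain was frozen on dry ice, and blood was taken by cardiac puncture into lithium heparin. PK arms were dosed 1 mpk iv and 2 mpk po, with blood sampled at several time points. Plasma and brain homogenate were extracted by protein precipitation and analysed by LCMS².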

Cannabinoid receptor 1 [13] = target: T2, Cannabinoid receptor 1; assay: Antagonist activity at rat recombinant CB1R expressed in CHO cells assessed as inhibition of methanandamide-stimulated cAMP level; type: functional, cell-based
How it was run: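 Antagonist mode of the forskolin-stimulated cAMP assay in CB1R-CHO cells. Methanandamide at 300 nM was the agonist challenge, and IC₅₀ was determined across test-compound concentrations. Percent inhibition was also recorded at a single 2 µM test concentration.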

Cannabinoid receptor 1 [14] = target: T2, Cannabinoid receptor 1; assay: Agonist activity at rat recombinant CB1R expressed in CHO cells assessed as inhibition of forskolin-stimulated cAMP level; type: functional, cell-based; how it was run: as §4
Cannabinoid receptor 2 = Cannabinoid receptor 2 (Homo sapiens, UniProt P34972); assay: Displacement of [3H]CP-55940 from human recombinant CB2R expressed in CHO cells; type: cell-based; how it was run: as §1
Cannabinoid receptor 2, sequence (P34972 whole entry): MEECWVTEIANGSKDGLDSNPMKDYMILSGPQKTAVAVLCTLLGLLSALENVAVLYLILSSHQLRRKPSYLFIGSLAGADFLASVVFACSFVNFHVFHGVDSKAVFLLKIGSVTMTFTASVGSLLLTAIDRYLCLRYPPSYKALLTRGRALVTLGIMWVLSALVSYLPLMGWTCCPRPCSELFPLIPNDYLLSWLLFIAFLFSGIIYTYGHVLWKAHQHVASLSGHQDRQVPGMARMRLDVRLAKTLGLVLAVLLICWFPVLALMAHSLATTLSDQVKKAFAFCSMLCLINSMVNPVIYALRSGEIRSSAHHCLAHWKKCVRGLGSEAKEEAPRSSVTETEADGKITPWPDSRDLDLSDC

[15] = target: Voltage-gated inwardly rectifying potassium channel KCNH2 (Homo sapiens, UniProt Q12809); assay: Inhibition of human ERG by MK-0499 binding assay
Voltage-gated inwardly rectifying potassium channel KCNH2, sequence (Q12809 whole entry): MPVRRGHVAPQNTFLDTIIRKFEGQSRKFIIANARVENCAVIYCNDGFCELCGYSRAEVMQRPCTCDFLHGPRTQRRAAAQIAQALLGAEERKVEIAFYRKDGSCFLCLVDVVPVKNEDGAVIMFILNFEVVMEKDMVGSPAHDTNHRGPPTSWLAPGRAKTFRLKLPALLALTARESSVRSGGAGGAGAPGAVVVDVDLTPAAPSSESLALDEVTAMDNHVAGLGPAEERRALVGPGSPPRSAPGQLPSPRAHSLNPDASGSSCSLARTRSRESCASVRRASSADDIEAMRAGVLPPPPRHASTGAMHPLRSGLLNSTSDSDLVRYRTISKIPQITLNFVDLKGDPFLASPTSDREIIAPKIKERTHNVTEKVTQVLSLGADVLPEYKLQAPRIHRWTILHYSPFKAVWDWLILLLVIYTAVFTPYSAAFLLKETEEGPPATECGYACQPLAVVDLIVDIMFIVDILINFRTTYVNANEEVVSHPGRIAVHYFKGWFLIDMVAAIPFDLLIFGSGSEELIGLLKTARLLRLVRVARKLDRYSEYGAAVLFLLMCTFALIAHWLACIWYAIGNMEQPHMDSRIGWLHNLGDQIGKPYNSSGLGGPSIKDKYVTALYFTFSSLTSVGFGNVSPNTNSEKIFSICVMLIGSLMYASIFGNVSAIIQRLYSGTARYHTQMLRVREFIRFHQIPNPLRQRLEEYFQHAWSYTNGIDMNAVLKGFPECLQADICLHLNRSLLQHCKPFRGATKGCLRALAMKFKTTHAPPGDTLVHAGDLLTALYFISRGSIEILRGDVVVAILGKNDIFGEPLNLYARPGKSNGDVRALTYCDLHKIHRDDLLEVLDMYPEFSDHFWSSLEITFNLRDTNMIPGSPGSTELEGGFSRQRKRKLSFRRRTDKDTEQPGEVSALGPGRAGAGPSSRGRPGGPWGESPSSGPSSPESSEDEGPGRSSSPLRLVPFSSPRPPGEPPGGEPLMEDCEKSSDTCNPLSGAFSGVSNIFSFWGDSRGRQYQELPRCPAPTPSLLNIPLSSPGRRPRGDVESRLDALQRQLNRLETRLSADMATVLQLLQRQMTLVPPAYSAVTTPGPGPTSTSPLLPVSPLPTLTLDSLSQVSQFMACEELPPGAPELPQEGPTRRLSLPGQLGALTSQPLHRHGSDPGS

Cannabinoid receptor 1 [16] = target: T1, Cannabinoid receptor 1; assay: Inverse agonist activity at human recombinant CB1R expressed in CHO cells assessed as increase in forskolin-stimulated cAMP level; type: functional, cell-based; how it was run: as §4
[17] = Ratio of drug level in brain to plasma in Sprague-Dawley rat at 1 mg/kg, iv and 2 mg/kg, po after 4 hrs; type: ADME, organism-based
Cytochrome P450 3A4 = Cytochrome P450 3A4 (Homo sapiens, UniProt P08684); assay: Inhibition of CYP3A4; type: ADME
Cytochrome P450 3A4, sequence (P08684 whole entry): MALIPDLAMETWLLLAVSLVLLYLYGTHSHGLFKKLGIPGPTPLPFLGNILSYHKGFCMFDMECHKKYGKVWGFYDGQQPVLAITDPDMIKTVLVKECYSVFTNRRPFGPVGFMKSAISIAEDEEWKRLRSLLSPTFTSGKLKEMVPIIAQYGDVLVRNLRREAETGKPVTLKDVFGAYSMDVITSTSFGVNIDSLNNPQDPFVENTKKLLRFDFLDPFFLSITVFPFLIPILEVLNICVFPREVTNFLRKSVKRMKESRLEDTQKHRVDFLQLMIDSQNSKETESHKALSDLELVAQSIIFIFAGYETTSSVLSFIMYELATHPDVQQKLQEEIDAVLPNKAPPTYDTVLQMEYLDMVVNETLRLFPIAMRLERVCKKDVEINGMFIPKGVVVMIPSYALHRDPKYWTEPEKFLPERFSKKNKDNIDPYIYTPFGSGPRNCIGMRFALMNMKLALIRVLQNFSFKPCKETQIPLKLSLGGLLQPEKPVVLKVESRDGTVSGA

Cytochrome P450 2C9 = Cytochrome P450 2C9 (Homo sapiens, UniProt P11712); assay: Inhibition of CYP2C9; type: ADME
Cytochrome P450 2C9, sequence (P11712 whole entry): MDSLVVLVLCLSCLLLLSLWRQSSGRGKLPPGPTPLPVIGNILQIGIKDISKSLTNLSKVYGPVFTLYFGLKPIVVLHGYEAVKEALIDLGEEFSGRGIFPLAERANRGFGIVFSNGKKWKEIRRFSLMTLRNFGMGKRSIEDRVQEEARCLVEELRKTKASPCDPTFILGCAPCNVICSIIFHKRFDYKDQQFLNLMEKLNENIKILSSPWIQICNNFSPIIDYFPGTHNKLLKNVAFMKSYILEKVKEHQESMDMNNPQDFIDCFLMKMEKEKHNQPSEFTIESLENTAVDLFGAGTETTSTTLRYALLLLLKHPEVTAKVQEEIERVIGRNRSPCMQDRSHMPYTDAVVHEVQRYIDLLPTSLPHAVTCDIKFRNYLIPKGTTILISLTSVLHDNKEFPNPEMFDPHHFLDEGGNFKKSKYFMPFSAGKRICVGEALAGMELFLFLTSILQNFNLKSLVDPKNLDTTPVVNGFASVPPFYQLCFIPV

Cytochrome P450 2C8 = target: T3, Cytochrome P450 2C8 (Homo sapiens, UniProt P10632); assay: Inhibition of CYP2C8; type: ADME
T3 sequence (P10632 whole entry): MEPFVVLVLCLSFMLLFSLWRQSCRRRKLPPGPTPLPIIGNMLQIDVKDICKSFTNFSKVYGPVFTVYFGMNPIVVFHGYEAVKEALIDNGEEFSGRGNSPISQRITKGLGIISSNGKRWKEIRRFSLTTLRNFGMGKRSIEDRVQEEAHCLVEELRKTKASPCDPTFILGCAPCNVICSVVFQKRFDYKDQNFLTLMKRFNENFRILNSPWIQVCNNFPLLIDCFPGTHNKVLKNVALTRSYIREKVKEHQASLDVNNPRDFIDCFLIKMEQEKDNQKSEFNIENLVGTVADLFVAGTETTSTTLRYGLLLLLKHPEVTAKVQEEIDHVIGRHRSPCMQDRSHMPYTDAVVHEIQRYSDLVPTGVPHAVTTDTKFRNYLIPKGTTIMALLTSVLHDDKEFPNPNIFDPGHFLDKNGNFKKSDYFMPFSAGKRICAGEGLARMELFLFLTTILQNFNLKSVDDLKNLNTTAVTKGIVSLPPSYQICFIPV

Rattus norvegicus [18] = species: Rattus norvegicus; assay: Reduction of overnight food intake in diet induced obese Sprague-Dawley rat assessed as minimal effective dose; type: functional; conditions: feed or water, read-out: MED; how it was run: as §3
[19] = Plasma clearance in dog; type: ADME, organism-based, Canis lupus familiaris
[20] = Volume of distribution at steady state in dog; type: ADME, organism-based, Canis lupus familiaris; conditions: in vivo, read-out: Vdss
[21] = Half life in dog; type: ADME, organism-based, Canis lupus familiaris; conditions: in vivo
[22] = Cmax in dog; type: ADME, organism-based, Canis lupus familiaris; conditions: in vivo
[23] = Bioavailability in dog; type: ADME, organism-based, Canis lupus familiaris; conditions: in vivo
[24] = Plasma clearance in rhesus monkey; type: ADME, organism-based, Macaca mulatta
[25] = Volume of distribution at steady state in rhesus monkey; type: ADME, organism-based, Macaca mulatta; conditions: in vivo, read-out: Vdss
[26] = Half life in rhesus monkey; type: ADME, organism-based, Macaca mulatta; conditions: in vivo
[27] = Cmax in rhesus monkey; type: ADME, organism-based, Macaca mulatta; conditions: in vivo
[28] = Oral bioavailability in rhesus monkey; type: ADME, organism-based, Macaca mulatta; conditions: in vivo
[29] = Cmax in Sprague-Dawley rat at 1 mg/kg, iv and 2 mg/kg, po; type: ADME, organism-based; conditions: in vivo; how it was run: as §2

T1 sequence (P21554 whole entry): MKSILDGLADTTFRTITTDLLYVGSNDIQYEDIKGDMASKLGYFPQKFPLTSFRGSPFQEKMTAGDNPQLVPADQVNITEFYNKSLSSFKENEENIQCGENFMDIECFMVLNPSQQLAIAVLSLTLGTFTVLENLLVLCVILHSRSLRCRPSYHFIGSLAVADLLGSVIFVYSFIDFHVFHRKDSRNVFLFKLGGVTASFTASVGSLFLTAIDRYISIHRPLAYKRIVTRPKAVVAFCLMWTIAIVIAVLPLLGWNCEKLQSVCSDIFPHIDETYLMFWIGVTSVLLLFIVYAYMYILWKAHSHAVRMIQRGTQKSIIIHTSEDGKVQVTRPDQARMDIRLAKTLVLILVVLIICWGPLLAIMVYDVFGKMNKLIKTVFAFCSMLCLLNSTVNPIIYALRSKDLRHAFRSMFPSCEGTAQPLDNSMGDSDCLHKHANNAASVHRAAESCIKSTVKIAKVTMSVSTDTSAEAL

| SMILES | IC50 (Cannabinoid receptor 1 [1]) [nM] | clearance [2] [mL/min/kg] | Vd [3] [L/kg] | bioavailability [4] [%] | Activity (Rattus norvegicus [5]) [%] | Activity (Rattus norvegicus [6]) [g] | IC50 (Cannabinoid receptor 1 [7]) [nM] | IC50 (Cannabinoid receptor 1 [8]) [nM] | IC50 (Cannabinoid receptor 1 [9]) [nM] | EC50 (Cannabinoid receptor 1 [10]) [nM] | half-life [11] [h] | Kp [12] | IC50 (Cannabinoid receptor 1 [13]) [nM] | EC50 (Cannabinoid receptor 1 [14]) [nM] | IC50 (Cannabinoid receptor 2) [nM] | IC50 [15] [nM] | EC50 (Cannabinoid receptor 1 [16]) [nM] | Kp at 4 h [17] | other results |
| --- | --- | --- | --- | --- | --- | --- | --- | --- | --- | --- | --- | --- | --- | --- | --- | --- | --- | --- | --- |
| O=C(c1ccc(C(F)(F)F)cc1)N1CCN(S(=O)(=O)c2cc(C3CC3)cc(C(F)(F)F)c2)CC1 | 58 | 1.9 | 2.7 | 47 | -14 | 8 | 175 | 47 | 227 | 1.3 | 19 | 0.8 | 77 | 4.4 |  |  |  |  |  |
| O=C([C@@H]1C[C@H]1c1ccc(C(F)(F)F)cc1)N1CCN(S(=O)(=O)c2cc(-c3ccn[nH]3)cc(C(F)(F)F)c2)CC1 | 0.3 |  |  |  |  | -10 |  |  |  |  |  |  |  |  | > 10000 | 500 |  |  |  |
| O=C([C@@H]1C[C@H]1c1ccc(C(F)(F)F)cc1)N1CCN(S(=O)(=O)c2cc(C(O)C(F)(F)F)cc(C(F)(F)F)c2)CC1 (mixture of isomers) | 1.5 |  |  |  |  | -8 |  |  |  |  |  |  |  |  | > 10000 | 60 |  |  |  |
| O=C(Cc1ccc(C(F)(F)F)cc1)N1CCN(S(=O)(=O)c2cc(C3CC3)cc(C(F)(F)F)c2)CC1 | 1.2 |  |  |  | -40 | -2 | 27 | 0.5 | 11 |  |  | 1.1 | 1.9 | 0.6 | > 10000 |  | 1 |  |  |
| O=C([C@@H]1C[C@H]1c1ccc(C(F)(F)F)cc1)N1CCN(S(=O)(=O)c2cc(-c3nnc[nH]3)cc(C(F)(F)F)c2)CC1 | 0.2 | 23.7 | 3.8 | 31 |  | -14 |  |  |  |  | 3.8 |  |  |  | > 10000 |  |  | 0.2 | IC50 (Cytochrome P450 3A4): 4700 nM; IC50 (Cytochrome P450 2C9): 6000 nM; IC50 (Cytochrome P450 2C8): 15000 nM; minimal effective dose (Rattus norvegicus [18]): 0.3 mg/kg; clearance [19]: 1.4 mL/min/kg; Vd [20]: 1.1 L/kg; half-life [21]: 8.6 h; Cmax [22]: 210 nM; bioavailability [23]: 26%; clearance [24]: 14.6 mL/min/kg; Vd [25]: 2.5 L/kg; half-life [26]: 2 h; Cmax [27]: 3 nM; bioavailability [28]: < 2%; Cmax [29]: 190 nM |
| O=C([C@@H]1C[C@H]1c1ccc(C(F)(F)F)cc1)N1CCN(S(=O)(=O)c2cc(C3CC3)cc(C(F)(F)F)c2)CC1 | 0.3 | 3.7 | 5.4 | 74 | -59 | -14 | 2.2 | 0.1 | 0.2 | 5.8 | 22 | 0.8 | 9.2 | 3.4 | > 10000 |  | 5.8 | 0.3 |  |
